Test results as given in ChEMBL document CHEMBL1132147, “2-(2-Phenylcyclopropyl)imidazolines: reversed enantioselective interaction at I(1) and I(2) imidazoline receptors” (J Med Chem, 1999).

Legend:
[1] = Relative binding to I2 and I1 imidazoline receptors […]
[2] = Relative binding to I2 imidazoline and alpha-2 adrenergic receptors […]
[3] = target: T1, Adrenergic receptor alpha-2 (Rattus norvegicus, UniProt P22086+P19328+P22909); test: Displacement of [3H]-clonidine from Alpha-2 adrenergic receptor of rat cortex membranes; assay type: cell membranes, Membrane
T1 sequence (P22086 whole entry): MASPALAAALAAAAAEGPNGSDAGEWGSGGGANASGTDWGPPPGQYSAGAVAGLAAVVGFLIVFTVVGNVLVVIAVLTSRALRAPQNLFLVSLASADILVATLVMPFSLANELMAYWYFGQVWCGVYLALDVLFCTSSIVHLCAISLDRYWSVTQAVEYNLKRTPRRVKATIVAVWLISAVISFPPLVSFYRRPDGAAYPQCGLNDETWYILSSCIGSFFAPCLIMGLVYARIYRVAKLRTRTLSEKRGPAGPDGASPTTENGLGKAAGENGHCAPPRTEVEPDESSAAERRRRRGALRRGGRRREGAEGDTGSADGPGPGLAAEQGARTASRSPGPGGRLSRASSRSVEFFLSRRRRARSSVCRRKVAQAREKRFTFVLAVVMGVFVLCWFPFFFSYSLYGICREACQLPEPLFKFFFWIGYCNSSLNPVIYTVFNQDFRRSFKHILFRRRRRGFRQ
T1 sequence (P19328 whole entry): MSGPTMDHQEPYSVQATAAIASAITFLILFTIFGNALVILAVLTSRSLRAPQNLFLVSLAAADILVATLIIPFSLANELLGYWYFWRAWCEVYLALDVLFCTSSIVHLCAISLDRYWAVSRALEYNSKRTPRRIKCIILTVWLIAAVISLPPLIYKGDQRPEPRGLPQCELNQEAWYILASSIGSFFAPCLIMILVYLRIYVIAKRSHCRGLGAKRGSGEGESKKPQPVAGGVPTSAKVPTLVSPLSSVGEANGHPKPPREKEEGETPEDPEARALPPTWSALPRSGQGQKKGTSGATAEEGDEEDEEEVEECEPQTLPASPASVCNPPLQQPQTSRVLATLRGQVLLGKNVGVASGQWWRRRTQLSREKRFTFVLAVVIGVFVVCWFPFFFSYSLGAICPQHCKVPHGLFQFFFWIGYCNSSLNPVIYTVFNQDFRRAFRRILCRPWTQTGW
T1 sequence (P22909 whole entry): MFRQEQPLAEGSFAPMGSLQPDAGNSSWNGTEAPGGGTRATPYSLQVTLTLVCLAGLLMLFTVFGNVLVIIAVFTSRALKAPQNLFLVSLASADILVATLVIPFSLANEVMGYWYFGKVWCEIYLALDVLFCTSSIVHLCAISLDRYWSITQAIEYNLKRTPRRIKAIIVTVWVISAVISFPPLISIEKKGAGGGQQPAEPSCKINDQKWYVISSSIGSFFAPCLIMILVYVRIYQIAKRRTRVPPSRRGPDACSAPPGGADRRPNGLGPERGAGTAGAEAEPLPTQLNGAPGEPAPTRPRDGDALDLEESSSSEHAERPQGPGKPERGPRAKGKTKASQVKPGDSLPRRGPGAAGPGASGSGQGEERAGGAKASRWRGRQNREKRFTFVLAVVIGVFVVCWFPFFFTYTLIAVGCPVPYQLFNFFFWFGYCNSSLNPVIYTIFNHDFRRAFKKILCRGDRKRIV
Method in brief: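 Competition binding using hydrogen oxalate salts of the compounds: [3H]clonidine on rat cortex membranes (α2) or [3H]idazoxan on rabbit kidney membranes (I2). IC50 by nonlinear regression of displacement data, converted to Ki by Cheng–Prusoff and given as pKi ± SEM.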

[4] = Displacement of [3H]idazoxan from imidazoline receptor I-2 of rabbit kidney membranes
[5] = target: Nischarin (Rattus norvegicus); test: Displacement of [125I]p-iodoclonidine from imidazoline receptor I-1 of PC12 cell membranes

SMILES | Ratio [1] | Ratio [2] | Log Ki [3] | Log Ki [4] | Ki [5] [nM]
c1ccc(C2CC2C2=NCCN2)cc1 (stereo in doubt; 4a(+/-)) [listing 1 of 2 here] | 7 | 33 | – | – | –
c1ccc([C@H]2C[C@@H]2C2=NCCN2)cc1 | – | – | -6.62 | -6.91 | –
c1ccc(C2CC2C2=NCCN2)cc1 (stereo in doubt; 4a(+/-)) [listing 2 of 2 here] | – | – | -4.53 | -6.05 | –
c1ccc([C@@H]2C[C@H]2C2=NCCN2)cc1 | – | – | -6.92 | -8.22 | –
C(=C\c1ccccc1)/C1=NCCN1 [TRACIZOLINE] | 10 | 7410 | -4.85 | -8.72 | 19.1
c1ccc(C2CC2C2=NCCN2)cc1 (racemic) | – | – | -6.4 | -7.64 | –
